How the values were obtained:
[1] = test system: ACHN; experiment: Growth inhibition of human ACHN cells after 48 hrs; type: functional
In short: (§1)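 NCI-60 human tumour cell line panel screen run at the US National Cancer Institute under its standard cytotoxicity protocol. It covers leukaemia, NSCLC, colon, CNS, melanoma, ovarian, renal, prostate and breast lines. An initial single-dose test was followed by five-dose testing with 48 h compound exposure.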

[2] = test system: SN12C; experiment: Growth inhibition of human SN12C cells after 48 hrs; type: functional
In short: (§2)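 Run by the NCI 58-cell-line screen under its standard cytotoxicity protocol. Compounds were first tested at a single dose, then at five doses. Cells were exposed to compound for 48 h.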

[3] = test system: TK-10; experiment: Growth inhibition of human TK10 cells after 48 hrs; type: functional; settings: TK-10, 48 h; in short: as §2
[4] = Growth inhibition of human PC3 cells after 48 hrs; type: functional; settings: PC-3, 48 h; in short: as §1
[5] = test system: MCF7; experiment: Growth inhibition of human MCF7 cells after 48 hrs; type: functional; settings: MCF7, 48 h; in short: as §1
[6] = test system: MDA-MB-231; experiment: Growth inhibition of human MDA-MB-231 cells after 48 hrs; type: functional; settings: MDA-MB-231, 48 h; in short: as §1
[7] = Growth inhibition of human Hs 578T cells after 48 hrs; type: functional; in short: as §1
[8] = test system: T47D; experiment: Growth inhibition of human T47D cells after 48 hrs; type: functional; in short: as §2
[9] = Growth inhibition of human LOXIMVI cells after 48 hrs; type: functional; settings: LOX IMVI; in short: as §1
[10] = Cytotoxicity against human fibroblasts assessed as cell viability after 24 hrs incubation by MTT assay; type: cell-based; settings: Fibroblast
In short: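 Cell lines came from DSMZ; primary human fibroblasts served as non-cancer controls. Cells were grown in medium with 10% FCS, seeded at 50,000 cells/ml, and grown 2 days at 37 °C, 10% CO2. Serial dilutions were then added for 24 h. MTT (final 0.5 mg/ml) was added for 2 h. Formazan was pelleted, PBS-washed, dissolved in isopropanol/0.4% HCl and read at 590 nm. Two parallel experiments were run. IC50 was taken as the concentration giving 50% of untreated-control absorbance.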

[11] = test system: Aspergillus niger; experiment: Antimicrobial activity against Aspergillus niger assessed as inhibition at 20 ug/6 mm disk after 1 to 2 days by agar diffusion assay; type: functional
In short: (§3)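 Standard agar diffusion: 6-mm paper disks loaded with 20 µg of compound were placed on inoculated plates. Inhibition-zone diameter (mm) was read after 1 and 2 days of growth.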

[12] = test system: Mycolicibacterium phlei; experiment: Antimicrobial activity against Mycobacterium phlei assessed as inhibition at 20 ug/6 mm disk after 1 to 2 days by agar diffusion assay; type: functional; in short: as §3
[13] = test system: Micrococcus luteus; experiment: Antimicrobial activity against Micrococcus luteus assessed as inhibition at 20 ug/6 mm disk after 1 to 2 days by agar diffusion assay; type: functional; in short: as §3
[14] = test system: Staphylococcus aureus; experiment: Antimicrobial activity against Staphylococcus aureus assessed as inhibition at 20 ug/6 mm disk after 1 to 2 days by agar diffusion assay; type: functional; in short: as §3
[15] = test system: Pseudomonas aeruginosa; experiment: Antimicrobial activity against Pseudomonas aeruginosa assessed as inhibition at 20 ug/6 mm disk after 1 to 2 days by agar diffusion assay; type: functional; in short: as §3
[16] = test system: Escherichia coli; experiment: Antimicrobial activity against Escherichia coli tolC assessed as inhibition at 20 ug/6 mm disk after 1 to 2 days by agar diffusion assay; type: functional; in short: as §3
[17] = test system: HL-60(TB); experiment: Growth inhibition of human HL-60(TB) cells after 48 hrs; type: functional; settings: HL-60, 48 h; in short: as §1
[18] = Growth inhibition of human MOLT4 cells after 48 hrs; type: functional; settings: MOLT-4, 48 h; in short: as §1
[19] = Growth inhibition of human RPMI8226 cells after 48 hrs; type: functional; settings: RPMI-8226, 48 h; in short: as §1
[20] = test system: NCI-H226; experiment: Growth inhibition of human NCI-H226 cells after 48 hrs; type: functional; settings: NCI-H226, 48 h; in short: as §1
[21] = test system: NCI-H23; experiment: Growth inhibition of human NCI-H23 cells after 48 hrs; type: functional; settings: NCI-H23, 48 h; in short: as §1
[22] = Growth inhibition of human COLO205 cells after 48 hrs; type: functional; settings: COLO 205, 48 h; in short: as §1
[23] = Growth inhibition of human HCT15 cells after 48 hrs; type: functional; settings: HCT-15, 48 h; in short: as §1
[24] = test system: KM12; experiment: Growth inhibition of human KM12 cells after 48 hrs; type: functional; settings: KM12, 48 h; in short: as §1
[25] = Growth inhibition of human SF295 cells after 48 hrs; type: functional; settings: SF-295, 48 h; in short: as §1
[26] = test system: SNB-19; experiment: Growth inhibition of human SNB19 cells after 48 hrs; type: functional; settings: SNB-19, 48 h; in short: as §2
[27] = test system: SNB-75; experiment: Growth inhibition of human SNB75 cells after 48 hrs; type: functional; settings: SNB-75, 48 h; in short: as §2
[28] = test system: Malme-3M; experiment: Growth inhibition of human MALME-3M cells after 48 hrs; type: functional; in short: as §1
[29] = test system: M14; experiment: Growth inhibition of human M14 cells after 48 hrs; type: functional; settings: M14, 48 h; in short: as §1
[30] = test system: SK-MEL-2; experiment: Growth inhibition of human SK-MEL-2 cells after 48 hrs; type: functional; settings: SK-MEL-2, 48 h; in short: as §1
[31] = Growth inhibition of human UACC257 cells after 48 hrs; type: functional; settings: UACC-257, 48 h; in short: as §2
[32] = test system: 786-0; experiment: Growth inhibition of human 786-0 cells after 48 hrs; type: functional; settings: 786-0, 48 h; in short: as §1
[33] = test system: A498; experiment: Growth inhibition of human A498 cells after 48 hrs; type: functional; settings: A498, 48 h; in short: as §1
[34] = read-out: pLC50 (the source's name) (converted)

CC1=C(SCCC(=O)OCC(=O)NCCC[Te]c2ccccc2)C(=O)c2ccccc2C1=O
GI50 [1]: 2.82 µM
LC50 [1]: 40.7 µM
TGI ([1]; read-out: pTGI (converted)): 11 µM
GI50 [2]: 1.86 µM
LC50 [2]: 31.6 µM
TGI ([2]; read-out: pTGI (converted)): 6.17 µM
GI50 [3]: 3.8 µM
LC50 [3]: 38 µM
TGI ([3]; read-out: pTGI (converted)): 12.9 µM
GI50 [4]: 2.4 µM
LC50 [4]: 42.7 µM
TGI ([4]; read-out: pTGI (converted)): 12 µM
GI50 [5]: 2.95 µM
LC50 (concentration killing 50% of cells) [5]: 57.5 µM
TGI ([5]; read-out: pTGI (converted)): 12.3 µM
GI50 [6]: 1.86 µM
LC50 [6]: 9.55 µM
TGI ([6]; read-out: pTGI (converted)): 4.27 µM
GI50 [7]: 2.82 µM
LC50 [7]: > 100 µM
TGI ([7]; read-out: pTGI (converted)): > 100 µM
GI50 [8]: 2 µM
LC50 [8]: > 100 µM
TGI ([8]; read-out: pTGI (converted)): 5.75 µM
GI50 [9]: 2.14 µM
LC50 [9]: 75.9 µM
TGI ([9]; read-out: pTGI (converted)): 5.37 µM
IC50 [10]: 13 µM
diameter of the inhibition zone (DIZ) [11]: 19 mm
diameter of the inhibition zone (DIZ) [12]: 16 mm
diameter of the inhibition zone (DIZ) [13]: 11 mm
diameter of the inhibition zone (DIZ) [14]: 13 mm
diameter of the inhibition zone (DIZ) [15]: 12 mm
diameter of the inhibition zone (DIZ) [16]: 11 mm
GI50 [17]: 2.57 µM
CC50 [17, 34]: > 100 µM
TGI ([17]; read-out: pTGI (converted)): 7.24 µM
GI50 [18]: 3.16 µM
CC50 [18, 34]: > 100 µM
TGI ([18]; read-out: pTGI (converted)): 9.77 µM
GI50 [19]: 2.57 µM
CC50 [19, 34]: > 100 µM
TGI ([19]; read-out: pTGI (converted)): 9.33 µM
GI50 [20]: 1.29 µM
CC50 [20, 34]: 6.61 µM
TGI ([20]; read-out: pTGI (converted)): 2.88 µM
GI50 [21]: 2.29 µM
CC50 [21, 34]: 44.7 µM
TGI ([21]; read-out: pTGI (converted)): 7.41 µM
GI50 [22]: 1.91 µM
CC50 [22, 34]: 8.91 µM
TGI ([22]; read-out: pTGI (converted)): 4.17 µM
GI50 [23]: 2.57 µM
CC50 [23, 34]: 77.6 µM
TGI ([23]; read-out: pTGI (converted)): 12 µM
GI50 [24]: 3.63 µM
CC50 [24, 34]: 52.5 µM
TGI ([24]; read-out: pTGI (converted)): 12.6 µM
GI50 [25]: 1.7 µM
CC50 [25, 34]: > 100 µM
TGI ([25]; read-out: pTGI (converted)): 6.31 µM
GI50 [26]: 2.63 µM
CC50 [26, 34]: 42.7 µM
TGI ([26]; read-out: pTGI (converted)): 10.2 µM
GI50 [27]: 1.48 µM
CC50 [27, 34]: 24.5 µM
TGI ([27]; read-out: pTGI (converted)): 5.89 µM
GI50 [28]: 2.19 µM
CC50 [28, 34]: 25.7 µM
TGI ([28]; read-out: pTGI (converted)): 6.03 µM
GI50 [29]: 2.04 µM
CC50 [29, 34]: 17 µM
TGI ([29]; read-out: pTGI (converted)): 5.13 µM
GI50 [30]: 2.09 µM
CC50 [30, 34]: 12.9 µM
TGI ([30]; read-out: pTGI (converted)): 4.79 µM
GI50 [31]: 2.75 µM
CC50 [31, 34]: 32.4 µM
TGI ([31]; read-out: pTGI (converted)): 7.94 µM
GI50 [32]: 2.69 µM
LC50 [32]: 29.5 µM
TGI ([32]; read-out: pTGI (converted)): 8.32 µM
GI50 [33]: 2 µM
LC50 [33]: 30.2 µM
TGI ([33]; read-out: pTGI (converted)): 7.41 µM

From ChEMBL document CHEMBL3351600, “Sulfur, selenium and tellurium pseudopeptides: synthesis and biological evaluation” (Bioorg Med Chem, 2014)
